Assay results of several laboratories.
Protocols differ between the studies behind these lines.
Medium: plasma
Route: oral

SMILES	host	dose	notes	Cmax
CO[C@H]1CC[C@H](N2C(=O)CNc3ncc(-c4ccc(C(C)(C)O)nc4)nc32)CC1	human	7.5 mg	patients	45.8 ng/mL
CCc1nc2c(C)cc(N3CCN(CC(=O)N4CC(O)C4)CC3)cn2c1N(C)c1nc(-c2ccc(F)cc2)c(C#N)s1	human	150 mg	single dose, fed, healthy volunteers	1400 ng/mL
Cn1cc(-c2ccc(S(=O)(=O)[C@@H]3C[C@@H](C(=O)NC4(C#N)CC4)N(C(=O)C4(C(F)(F)F)CC4)C3)c(C(F)(F)F)c2)cn1	human	300 mg	single dose, fasted, healthy volunteers	1070 ng/mL
CCn1c(=O)c(-c2cc(NC(=O)Nc3ccccc3)c(F)cc2Br)cc2cnc(NC)cc21	human	100 mg	single dose, patients	500 ng/mL
COc1ccc([C@@H]2CN(C(=O)[C@@H](O)CO)C[C@@]2(C)[C@@H](C)O)cc1OC1CN(c2ccc(C)cn2)C1	human	0.5 mg	single dose, healthy volunteers	30 ng/mL
CC(C)n1cc(C#N)c2cc(-n3cc(C(=O)O)cn3)ccc21	human	25 mg	single dose, fasted, healthy volunteers	978 ng/mL
COCCOc1cnc2ccn([C@H](C)c3nnc4c(F)cc(-c5cnn(C)c5)cn34)c(=O)c2c1	human	25 mg	multiple doses, once daily, patients	600 ng/mL
CC(C)(O)c1ccccc1-c1ccc2[nH]c(/C=C/c3ccc(C(F)(F)F)cc3)nc2c1	male human	30 mg	single dose, fasted, healthy volunteers	91.8 ng/mL
COc1cc(C(=O)NC2CCN(C)CC2)c(F)cc1Nc1ncc(C(F)(F)F)c(Oc2cccc3c2C(=O)N(C)C3)n1	human	300 mg	multiple doses, once daily, steady state, patients	5.06 µM
